Bioassay records: PubChem, several laboratories
Rows were chosen to be rich in hits. Some 3.3% of all compounds tested hit in one or more screens of this group.
M18AAP inhibitor: PfM18AAP inhibitors, malaria aminopeptidase, primary screen, biochemical, QFRET, recombinant enzyme; M18 aspartyl aminopeptidase (Plasmodium falciparum 3D7); H-Glu-NHMec fluorogenic cleavage; inhibition, % at 7.35 µM; 290,000 compounds, 1.2% hits;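 active = inhibition above the campaign mean inhibition over all tested compounds plus 3 SD, cut at about 28% in these data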;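 also: 0% = plate median of test compound wells and 100% = 2 mM ZnCl2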
Lipid droplet: inhibitors of hepatocyte lipid droplet formation, primary screen, imaging, high-throughput imaging, BODIPY stain; inhibition, % at 6.5 µM; AID 1656, 2009; 240,000 compounds, 0.4% hits; AML12 mouse hepatocytes, oleate lipid droplets;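 active = lipid droplet intensity inhibited by at least 50%, with more than 500 cells counted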
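Assay system: AML12 mouse liver cells | Compound dosing: One dose, 6.5 µM compound | Read-out basis: Droplet intensity reduction, % inhibition | Measured by: Fluorescence imaging, 20x objective, two fields per well | Schedule: Overnight treatment with compound plus oleate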
sPLA2-III inh: human group III sPLA2 inhibitors, primary screen, biochemical, QFRET, BODIPY PC-A2 liposome substrate; Group 3 secretory phospholipase A2 (Homo sapiens), Q9NZ20; QFRET BODIPY PC-A2 liposome hydrolysis, fluorescence; inhibition, % at 12.2 µM; 370,000 compounds, 0.56% hits;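 active = inhibition above mean plus 3 SD of compounds lying within the high and low control bounds, cut at about 19% in these data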;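 also: 0% = median of test compound wells and 100% = no enzyme DMSO wells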
Arrestin-AP2 inh: inhibitors of beta-arrestin/AP2 binding, primary screen, biochemical, GPCR trafficking, flow cytometry. AID 504490, 2011. inhibition, % at 10 µM. FITC-arrestin peptide / GST-AP2 beads; AP2 beta2 appendage carries R879A mutation. 340,000 compounds, 0.31% hits;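 active = inhibition above a set limit, near 3 SD of compounds lacking own fluorescence, cut at about 54% in these data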;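 also: plate controls were DMSO wells for no effect and 5 µM unlabelled arrestin peptide for full effect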
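Measured by: flow cytometry, FL1 (488/535 nm); Material: AP2 appendage R879A on GSH beads; Evaluation: percent response; Timing: pre-incubation 12 min, peptide binding 1 h, room temperature; Also added: 50 nM FITC-arrestin peptide; Medium: PBS with 0.05% Tween 20 and 0.1% BSA.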
m5-HT2A agonist: mouse Htr2a agonists via beta-arrestin recruitment, primary screen, cell-based, luminescence. 5-hydroxytryptamine receptor 2A (Mus musculus), P35363. CHO-K1 mHTR2A beta-arrestin complementation; percent of 30 µM serotonin response. activation, % at 7.6 µM. 360,000 compounds, 0.66% hits;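 active = activation above a run cutoff, the mean activation of all tested compounds plus 3 SD, cut at about 14% in these data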;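 also: 0% = plate median of compound wells and 100% = 30 µM serotonin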
CendR NRP1 mod: modulators of CendR peptide binding to NRP-1, primary screen, biochemical, fluorescence polarization, uHTS. Neuropilin-1 (Homo sapiens), O14786. FAM-RPARPAR peptide binding to NRP-1. inhibition, % at 25 µM. 360,000 compounds, 0.85% hits;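 active = inhibition or corrected inhibition above about 18%, plus a signal ratio from 0.5 to 1.5, limit read from the data, passing the limit was not always enough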
Target sequence (O14786 whole entry, looked up): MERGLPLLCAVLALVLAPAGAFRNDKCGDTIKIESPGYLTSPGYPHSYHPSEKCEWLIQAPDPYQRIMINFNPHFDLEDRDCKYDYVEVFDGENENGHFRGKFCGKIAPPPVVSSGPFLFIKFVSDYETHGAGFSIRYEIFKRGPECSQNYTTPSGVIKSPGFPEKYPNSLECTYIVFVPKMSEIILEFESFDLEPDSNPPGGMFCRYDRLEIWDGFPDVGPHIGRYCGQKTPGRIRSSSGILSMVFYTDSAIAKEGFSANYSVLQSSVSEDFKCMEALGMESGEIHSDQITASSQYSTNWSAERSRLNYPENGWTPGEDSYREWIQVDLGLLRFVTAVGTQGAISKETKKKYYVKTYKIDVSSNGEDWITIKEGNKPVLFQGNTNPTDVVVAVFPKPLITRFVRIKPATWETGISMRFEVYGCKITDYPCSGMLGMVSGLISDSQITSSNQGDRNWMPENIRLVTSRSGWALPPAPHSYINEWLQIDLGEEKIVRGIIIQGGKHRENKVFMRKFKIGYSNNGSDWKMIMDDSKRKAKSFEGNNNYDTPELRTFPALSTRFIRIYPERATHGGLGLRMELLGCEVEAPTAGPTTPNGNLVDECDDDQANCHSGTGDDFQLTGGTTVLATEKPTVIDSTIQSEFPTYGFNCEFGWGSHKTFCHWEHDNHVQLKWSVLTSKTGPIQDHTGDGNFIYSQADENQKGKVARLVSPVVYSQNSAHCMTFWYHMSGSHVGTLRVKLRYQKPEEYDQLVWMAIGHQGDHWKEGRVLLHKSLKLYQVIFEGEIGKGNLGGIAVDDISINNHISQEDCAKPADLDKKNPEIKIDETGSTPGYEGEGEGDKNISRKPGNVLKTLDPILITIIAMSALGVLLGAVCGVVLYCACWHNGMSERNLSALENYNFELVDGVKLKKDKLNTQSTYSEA
* hit, by the source's call; ? = inconclusive; · = no result given; ! = a repeat was not active.

SMILES | M18AAP inhibitor | Lipid droplet | sPLA2-III inh | Arrestin-AP2 inh | m5-HT2A agonist | CendR NRP1 mod
COC(=O)[C@@]12CCCCC3=C1N(CCC3)C(=O)[C@H]2CC(=O)NCc1ccc(OC)c(OC)c1 | · | · | 10.4 | · | · | ·
O=C(NCc1ccccc1)c1c[nH]c2ccc(F)cc2c1=O | -11.4 | -1.4 | -7.9 | 12.1 | 0.8 | -3.6
COC(=O)C1CCC(=S)N1C(=O)c1ccccc1 (stereo not drawn) | 1.5 | 1.2 | 2.2 | 4.7 | 1.8 | -5.9
COc1cccc(NC(=O)Cn2c(=O)n(-c3cc(OC)c(OC)c(OC)c3)c(=O)c3ccccc32)c1 | 3.5 | 15.2 | 4.0 | 17.6 | 6.8 | -4.0
CC/C(=N\NC(=O)c1c[nH]c2ccccc12)c1cccs1 | -73.2 | -5.4 | -0.4 | 2.0 | -2.9 | 29.6*
Cc1cc(C)c(S(=O)(=O)N(C)CC(=O)N2CCCC2)c(C)c1 | · | · | -1.0 | · | -2.2 | -5.2
CC(=O)Nc1cccc(NC(=S)Nc2cccc(Cl)c2C)c1 | 31.1* | 2.7 | 1.6 | 15.0 | 1.6 | -3.8
NC(=S)N/N=C/c1ccc2cccc(OCc3ccccc3)c2n1 | 43.5* | -27.5 | 9.6 | -6.5 | -1.0 | 9.3
Cc1cc(C)cc(CC(=O)N2CCC2(C)C(=O)NS(=O)(=O)c2cccc(OC(F)F)c2)c1 (stereo not drawn) | · | · | -1.2 | · | -0.5 | -11.7
CCOC(=O)c1c(CSC(=N)N)n(C)c2cc(Br)c(OC(C)=O)cc12 | 4.1 | -0.4 | 17.5 | -18.3 | -9.2 | -18.4
COC(=O)C1=C(C)NC(C)=C(C(=O)OC)C1C(=O)OC(C)C(=O)c1ccccc1 (stereo not drawn) | -8.4 | 9.7 | 11.8 | -7.4 | -0.1 | 24.9*!
Cc1ccc(S(=O)(=O)N2CCN(CC(=O)N(CC(C)C)c3c(N)n(CC(C)C)c(=O)[nH]c3=O)CC2)c(C)c1 | -4.8 | 0.5 | -5.7 | -27.1 | -0.5 | 48.7*
Oc1c(C(c2ccccc2)N2CCN(Cc3ccccc3)CC2)sc2ncnn12 (stereo not drawn) | 29.0* | · | -6.7 | 15.5 | 4.0 | 0.1
CCc1nnc(N/N=C/c2ccccc2F)n1N | 61.6* | -2.2 | 1.1 | -19.9 | 4.3 | 5.1
O=C(c1ccc(Cl)c(S(=O)(=O)N2CCCC2)c1)N1CCN(c2ccccc2)CC1 | 3.2 | 6.1 | -5.0 | 6.9 | -0.2 | 36.9*
CN1Cc2c(N)cccc2C(c2ccccc2)C1 (stereo not drawn) | 1.9 | -16.5 | -6.9 | 0.8 | -8.7 | 30.1*
CCCCCCCCN1C(=O)[C@H](CC(=O)N2CCN(C(=O)c3ccco3)CC2)C[C@@]2(C(=O)OC)CC(C)(C)CC=C12 | · | · | 1.3 | · | 0.9 | 1.2
C[C@H](CO)N1C[C@H](C)[C@@H](CN(C)S(=O)(=O)c2ccc(F)cc2)Oc2ccc(NC(=O)Nc3ccccc3)cc2C1=O | · | · | -42.5 | -5.2 | -4.3 | 8.5
CC(O)CNc1nc2ccccc2n1-c1ncnc2sc3c(c12)CCC3 (stereo not drawn) | -8.0 | · | -10.1 | -14.8 | 18.0* | -10.2
CCOc1ccccc1N1CCN(C(=O)c2cccc(-c3ccc(O)cc3)c2)CC1 | -5.4 | · | -35.5 | -3.2 | -3.6 | 4.7
Cc1c(Cl)c(C(F)(F)F)nn1CC(=O)N1CCSCC1 | 3.5 | -8.8 | 10.3 | 7.6 | -0.2 | 47.9*
O=C(Nc1ccc(C(F)(F)F)cc1)OC1CCC12CCC(c1ccccc1)CC2 (stereo not drawn) | · | · | 8.0 | · | · | ·
CCOc1ccccc1C1CC(=O)NC2=C1C(=O)CC(C)(C)C2 (stereo not drawn) | -7.0 | · | -1.6 | -6.0 | 3.8 | 25.7*
O=c1ccn(Cc2ccccc2)c2ccccc12 | · | 29.3 | 1.4 | 7.1 | 5.5 | 29.8*
CC(C)(C)C(=O)c1c(N)[nH]c(C(=O)c2ccccc2)c1-c1ccc([N+](=O)[O-])cc1 | · | · | 3.4 | · | · | ·
SMILES | M18AAP inhibitor | Lipid droplet | sPLA2-III inh | Arrestin-AP2 inh | m5-HT2A agonist | CendR NRP1 mod
Nc1ccn(CC(=O)NCc2ccccn2)c(=O)n1 | · | · | 8.4 | 16.3 | -1.1 | 0.0
O=C(CCCC(=O)N/N=C\c1ccccn1)N/N=C\c1ccccn1 | 5.5 | 6.0 | 0.3 | 41.1 | 4.3 | -4.7
COc1ccc(C(C(=O)N(C)C2CCCC2)N(Cc2ccc(F)cc2)C(=O)c2ccc3ccccc3c2)cc1OC (stereo not drawn) | · | · | 0.2 | · | · | ·
CCOC(=O)C1CCN(Cc2cnc(Oc3ccc(OC)cc3)s2)CC1 | -5.6 | · | -9.3 | 11.3 | 22.4* | -15.0
c1ccc(C[n+]2cccc(-c3ccccc3)c2)cc1 | -4.2 | -17.8 | -0.4 | 0.3 | -2.4 | 0.7
O=C(NN=C1CCCC1)c1ccc(O)cc1O | 31.0* | -24.0 | 0.8 | 17.0 | -0.8 | -6.8
CCOC(=O)C(=NC(C)CC)NNc1ccc(Br)cc1 (stereo not drawn) | 29.6* | ? | 11.1 | 3.5 | -2.0 | 7.7
CCCn1c(C)cc(C(=O)CSc2nc3nc(C)cc(C)n3n2)c1C | -3.0 | -6.7 | -3.0 | 3.1 | 8.3 | 32.6*
Cc1cc(N)c(C)c([N+](=O)[O-])c1C | -0.8 | -0.2 | 7.8 | -4.6 | 2.9 | 30.9*
COc1cccc2c1cc1c(=O)n(CC(=O)N3CCCC3)nc(C)n12 | · | · | 5.8 | -12.5 | 3.2 | 12.9
COc1ccc(O)c(/C=N/NC(=O)c2cccc(N3CCCC3=O)c2)c1 | 7.0 | 15.6 | 1.0 | 38.6 | 1.0 | 4.0
CCOC(=O)NN1C(=O)c2ccccc2NC1c1ccccn1 (stereo not drawn) | 29.7* | 21.8 | 2.7 | -24.8 | 3.2 | 14.2
CC1=C(C(=O)OCc2ccccc2)C(c2cccc(Br)c2)NC(=O)N1 (stereo not drawn) | -2.0 | -2.0 | -0.9 | -0.1 | 2.6 | 7.6
O=C(c1ccccc1)N1CCC2CCN(CCc3ccccc3)CC21 (stereo not drawn) | · | · | 6.4 | · | · | ·
C(=N\N(c1ccccc1)c1ccccc1)/c1ccc2c(c1)OCO2 | 5.0 | · | 7.2 | 1.9 | -4.8 | -4.8
CC(=O)NCCn1ccc2ccccc21 | -0.7 | 1.7 | 2.1 | -1.6 | -0.3 | 31.5*
CC1(C(=O)NCC2CCCCC2)CCN1C(=O)Cc1ccc(-c2ccccc2)cc1 (stereo not drawn) | · | · | -11.7 | · | -3.9 | -11.7
CCCCCCC(=O)NC1CCCCN(Cc2ccc(C)cc2)C1=O (stereo not drawn) | · | · | 0.2 | · | · | ·
COC1C(O)CCC2(CO2)C1C1(C)OC1CC=C(C)C (stereo not drawn) | · | · | -1.1 | · | · | ·
